Measured values reported in PMC3776982 (British Journal of Cancer, 2013).

Legend:
breast cancer = details: 10 mg everolimus daily, patients with breast cancer; ref Ellard et al, 2009; cited from earlier work
[1] = test system: previously treated SCLC patients; assay: Adverse events; type: in vivo, human
Outline: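 Toxicities graded by CTCAE v3.0 in adults with SCLC that had progressed after ≥2 prior chemotherapy regimens, including a platinum one. Paclitaxel 175 mg m−2 was given as a 3-h IV infusion every 3 weeks. Everolimus was given orally once daily (2.5, 5 or 10 mg) over 21-day courses. Patients were assessed weekly during cycle 1, then every 3 weeks.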

[2] = all everolimus doses (n=20), any grade, + 3-weekly paclitaxel 175 mg m^−2
[3] = everolimus 2.5 mg daily (n=6), grade 1/2, + 3-weekly paclitaxel 175 mg m^−2
[4] = everolimus 2.5 mg daily (n=6), grade 3/4, + 3-weekly paclitaxel 175 mg m^−2
[5] = everolimus 5 mg daily (n=11), grade 1/2, + 3-weekly paclitaxel 175 mg m^−2
[6] = everolimus 5 mg daily (n=11), grade 3/4, + 3-weekly paclitaxel 175 mg m^−2

CO[C@H]1C[C@@H]2CC[C@@H](C)[C@@](O)(O2)C(=O)C(=O)N2CCCC[C@H]2C(=O)O[C@H]([C@H](C)C[C@@H]2CC[C@@H](OCCO)[C@H](OC)C2)CC(=O)[C@H](C)/C=C(\C)[C@@H](O)[C@@H](OC)C(=O)[C@H](C)C[C@H](C)/C=C/C=C/C=C/1C [everolimus]
Response rate (breast cancer): 12%
ALT increased (number of patients with adverse event) [1, 2]: 6
AST increased (number of patients with adverse event) [1, 2]: 6
Anorexia (number of patients with adverse event) [1, 2]: 6
Diarrhoea (number of patients with adverse event) [1, 2]: 3
Febrile neutropenia (number of patients with adverse event) [1, 2]: 1
Itching (number of patients with adverse event) [1, 2]: 4
Leukopenia (number of patients with adverse event) [1, 2]: 15
Neutropenia (number of patients with adverse event) [1, 2]: 16
Pain (number of patients with adverse event) [1, 2]: 10
Pneumonitis (number of patients with adverse event) [1, 2]: 1
Stomatitis (number of patients with adverse event) [1, 2]: 8
ALT increased (number of patients with adverse event) [1, 3]: 1
AST increased (number of patients with adverse event) [1, 3]: 1
Anaemia (number of patients with adverse event) [1, 3]: 5
Anorexia (number of patients with adverse event) [1, 3]: 2
Diarrhoea (number of patients with adverse event) [1, 3]: 0
Febrile neutropenia (number of patients with adverse event) [1, 3]: 0
Hyperglycemia (number of patients with adverse event) [1, 3]: 6
Hypertriglycemia (number of patients with adverse event) [1, 3]: 3
Itching (number of patients with adverse event) [1, 3]: 0
Leukopenia (number of patients with adverse event) [1, 3]: 4
Neuropathy (number of patients with adverse event) [1, 3]: 1
Neutropenia (number of patients with adverse event) [1, 3]: 3
Pain (number of patients with adverse event) [1, 3]: 2
Pneumonitis (number of patients with adverse event) [1, 3]: 0
Stomatitis (number of patients with adverse event) [1, 3]: 2
Thrombocytopenia (number of patients with adverse event) [1, 3]: 2
Vomiting (number of patients with adverse event) [1, 3]: 0
ALT increased (number of patients with adverse event) [1, 4]: 0
AST increased (number of patients with adverse event) [1, 4]: 0
Anaemia (number of patients with adverse event) [1, 4]: 0
Anorexia (number of patients with adverse event) [1, 4]: 0
Diarrhoea (number of patients with adverse event) [1, 4]: 0
Febrile neutropenia (number of patients with adverse event) [1, 4]: 0
Hyperglycemia (number of patients with adverse event) [1, 4]: 0
Hypertriglycemia (number of patients with adverse event) [1, 4]: 0
Itching (number of patients with adverse event) [1, 4]: 0
Leukopenia (number of patients with adverse event) [1, 4]: 1
Neuropathy (number of patients with adverse event) [1, 4]: 0
Neutropenia (number of patients with adverse event) [1, 4]: 1
Pain (number of patients with adverse event) [1, 4]: 0
Pneumonitis (number of patients with adverse event) [1, 4]: 0
Stomatitis (number of patients with adverse event) [1, 4]: 0
Thrombocytopenia (number of patients with adverse event) [1, 4]: 0
Vomiting (number of patients with adverse event) [1, 4]: 0
ALT increased (number of patients with adverse event) [1, 5]: 5
AST increased (number of patients with adverse event) [1, 5]: 4
Anaemia (number of patients with adverse event) [1, 5]: 10
Anorexia (number of patients with adverse event) [1, 5]: 3
Diarrhoea (number of patients with adverse event) [1, 5]: 2
Febrile neutropenia (number of patients with adverse event) [1, 5]: 0
Hyperglycemia (number of patients with adverse event) [1, 5]: 9
Hypertriglycemia (number of patients with adverse event) [1, 5]: 2
Itching (number of patients with adverse event) [1, 5]: 2
Leukopenia (number of patients with adverse event) [1, 5]: 4
Neuropathy (number of patients with adverse event) [1, 5]: 3
Neutropenia (number of patients with adverse event) [1, 5]: 3
Pain (number of patients with adverse event) [1, 5]: 6
Pneumonitis (number of patients with adverse event) [1, 5]: 1
Stomatitis (number of patients with adverse event) [1, 5]: 5
Thrombocytopenia (number of patients with adverse event) [1, 5]: 3
Vomiting (number of patients with adverse event) [1, 5]: 2
ALT increased (number of patients with adverse event) [1, 6]: 0
AST increased (number of patients with adverse event) [1, 6]: 0
Anaemia (number of patients with adverse event) [1, 6]: 1
Anorexia (number of patients with adverse event) [1, 6]: 0
Diarrhoea (number of patients with adverse event) [1, 6]: 0
Febrile neutropenia (number of patients with adverse event) [1, 6]: 1
Hyperglycemia (number of patients with adverse event) [1, 6]: 0
Hypertriglycemia (number of patients with adverse event) [1, 6]: 0
